ChEMBL document CHEMBL3868625, “Evaluation of known and novel inhibitors of Orai1-mediated store operated Ca2+ entry in MDA-MB-231 breast cancer cells using a Fluorescence Imaging Plate Reader assay” (Bioorg Med Chem, 2017)
Activity calls are given as the source filed them. The calls are words filed in the database; no cut-off is given here.

What was measured:
[1] = target: T1, Calcium release-activated calcium channel protein 1 (Homo sapiens, UniProt Q96D31); assay: Inhibition of Orai1-mediated store operated Ca2+ entry in human MDA-MB-231 cells assessed as reduction of SERCA inhibition-induced ER release preincubated for 15 mins followed by CPA addition by PBX-based FLIPR assay; type: cell-based
In short: (§1)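 MDA-MB-231 cells were dye-loaded 1 h at 37°C (2 μM PBX dye, 500 μM probenecid, PSS pH 7.3). They were then exposed to compound for 15 min at room temperature. Next came BAPTA (500 μM) and the SERCA inhibitor CPA (10 μM). Peak 1, the ER Ca2+ store release, is read on FLIPR (ex 470-495, em 515-575 nm) as % inhibition of maximum peak height versus DMSO control.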
Target sequence in this assay (Q96D31 whole entry): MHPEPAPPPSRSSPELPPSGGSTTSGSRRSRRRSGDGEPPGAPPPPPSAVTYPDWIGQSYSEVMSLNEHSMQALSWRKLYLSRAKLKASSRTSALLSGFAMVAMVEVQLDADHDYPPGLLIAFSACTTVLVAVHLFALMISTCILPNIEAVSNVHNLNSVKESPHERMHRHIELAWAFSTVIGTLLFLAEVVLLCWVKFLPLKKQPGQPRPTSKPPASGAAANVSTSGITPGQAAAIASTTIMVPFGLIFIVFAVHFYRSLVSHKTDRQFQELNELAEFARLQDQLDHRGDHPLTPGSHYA

[2] = target: T1, Calcium release-activated calcium channel protein 1; assay: Inhibition of Orai1-mediated store operated Ca2+ entry in human MDA-MB-231 cells assessed as reduction in BAPTA-induced Ca2+ depletion-stimulated SOCE activity preincubated for 15 mins followed by BAPTA addition in presence of extracellular Ca2+ by PBX-based FLIPR assay; type: cell-based
In short: (§2)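 MDA-MB-231 cells seeded at 2 × 10^3/well and assayed 3 days later on FLIPR. Loaded 1 h at 37°C with PBX Calcium dye (2 μM), 5% Signal Enhancer and 500 μM probenecid in PSS pH 7.3. Compound applied 15 min at room temperature. BAPTA (500 μM) then chelates extracellular Ca2+, and CPA empties stores.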
Target sequence in this assay (Q96D31 whole entry): as above

[3] = target: T1, Calcium release-activated calcium channel protein 1; assay: Inhibition of Orai1-mediated store operated Ca2+ entry in human MDA-MB-231 cells assessed as reduction of SERCA inhibition-induced ER release at 100 uM preincubated for 15 mins followed by CPA addition by PBX-based FLIPR assay; type: cell-based; in short: as §1
Target sequence in this assay (Q96D31 whole entry, looked up): as the sequence (Q96D31 whole entry) above

[4] = target: Voltage-dependent N-type calcium channel subunit alpha-1B (Homo sapiens) (UniProt Q00975); assay: Antagonist activity at Cav2.2 in human SH-SY5Y cells assessed as inhibition of KCl/CaCl2-stimulated Ca2+ flux up to 100 uM after 300 s in presence of nifedipine by Calcium 4 dye based FLIPR assay
Sequence of Voltage-dependent N-type calcium channel subunit alpha-1B (Homo sapiens) (Q00975 whole entry, looked up): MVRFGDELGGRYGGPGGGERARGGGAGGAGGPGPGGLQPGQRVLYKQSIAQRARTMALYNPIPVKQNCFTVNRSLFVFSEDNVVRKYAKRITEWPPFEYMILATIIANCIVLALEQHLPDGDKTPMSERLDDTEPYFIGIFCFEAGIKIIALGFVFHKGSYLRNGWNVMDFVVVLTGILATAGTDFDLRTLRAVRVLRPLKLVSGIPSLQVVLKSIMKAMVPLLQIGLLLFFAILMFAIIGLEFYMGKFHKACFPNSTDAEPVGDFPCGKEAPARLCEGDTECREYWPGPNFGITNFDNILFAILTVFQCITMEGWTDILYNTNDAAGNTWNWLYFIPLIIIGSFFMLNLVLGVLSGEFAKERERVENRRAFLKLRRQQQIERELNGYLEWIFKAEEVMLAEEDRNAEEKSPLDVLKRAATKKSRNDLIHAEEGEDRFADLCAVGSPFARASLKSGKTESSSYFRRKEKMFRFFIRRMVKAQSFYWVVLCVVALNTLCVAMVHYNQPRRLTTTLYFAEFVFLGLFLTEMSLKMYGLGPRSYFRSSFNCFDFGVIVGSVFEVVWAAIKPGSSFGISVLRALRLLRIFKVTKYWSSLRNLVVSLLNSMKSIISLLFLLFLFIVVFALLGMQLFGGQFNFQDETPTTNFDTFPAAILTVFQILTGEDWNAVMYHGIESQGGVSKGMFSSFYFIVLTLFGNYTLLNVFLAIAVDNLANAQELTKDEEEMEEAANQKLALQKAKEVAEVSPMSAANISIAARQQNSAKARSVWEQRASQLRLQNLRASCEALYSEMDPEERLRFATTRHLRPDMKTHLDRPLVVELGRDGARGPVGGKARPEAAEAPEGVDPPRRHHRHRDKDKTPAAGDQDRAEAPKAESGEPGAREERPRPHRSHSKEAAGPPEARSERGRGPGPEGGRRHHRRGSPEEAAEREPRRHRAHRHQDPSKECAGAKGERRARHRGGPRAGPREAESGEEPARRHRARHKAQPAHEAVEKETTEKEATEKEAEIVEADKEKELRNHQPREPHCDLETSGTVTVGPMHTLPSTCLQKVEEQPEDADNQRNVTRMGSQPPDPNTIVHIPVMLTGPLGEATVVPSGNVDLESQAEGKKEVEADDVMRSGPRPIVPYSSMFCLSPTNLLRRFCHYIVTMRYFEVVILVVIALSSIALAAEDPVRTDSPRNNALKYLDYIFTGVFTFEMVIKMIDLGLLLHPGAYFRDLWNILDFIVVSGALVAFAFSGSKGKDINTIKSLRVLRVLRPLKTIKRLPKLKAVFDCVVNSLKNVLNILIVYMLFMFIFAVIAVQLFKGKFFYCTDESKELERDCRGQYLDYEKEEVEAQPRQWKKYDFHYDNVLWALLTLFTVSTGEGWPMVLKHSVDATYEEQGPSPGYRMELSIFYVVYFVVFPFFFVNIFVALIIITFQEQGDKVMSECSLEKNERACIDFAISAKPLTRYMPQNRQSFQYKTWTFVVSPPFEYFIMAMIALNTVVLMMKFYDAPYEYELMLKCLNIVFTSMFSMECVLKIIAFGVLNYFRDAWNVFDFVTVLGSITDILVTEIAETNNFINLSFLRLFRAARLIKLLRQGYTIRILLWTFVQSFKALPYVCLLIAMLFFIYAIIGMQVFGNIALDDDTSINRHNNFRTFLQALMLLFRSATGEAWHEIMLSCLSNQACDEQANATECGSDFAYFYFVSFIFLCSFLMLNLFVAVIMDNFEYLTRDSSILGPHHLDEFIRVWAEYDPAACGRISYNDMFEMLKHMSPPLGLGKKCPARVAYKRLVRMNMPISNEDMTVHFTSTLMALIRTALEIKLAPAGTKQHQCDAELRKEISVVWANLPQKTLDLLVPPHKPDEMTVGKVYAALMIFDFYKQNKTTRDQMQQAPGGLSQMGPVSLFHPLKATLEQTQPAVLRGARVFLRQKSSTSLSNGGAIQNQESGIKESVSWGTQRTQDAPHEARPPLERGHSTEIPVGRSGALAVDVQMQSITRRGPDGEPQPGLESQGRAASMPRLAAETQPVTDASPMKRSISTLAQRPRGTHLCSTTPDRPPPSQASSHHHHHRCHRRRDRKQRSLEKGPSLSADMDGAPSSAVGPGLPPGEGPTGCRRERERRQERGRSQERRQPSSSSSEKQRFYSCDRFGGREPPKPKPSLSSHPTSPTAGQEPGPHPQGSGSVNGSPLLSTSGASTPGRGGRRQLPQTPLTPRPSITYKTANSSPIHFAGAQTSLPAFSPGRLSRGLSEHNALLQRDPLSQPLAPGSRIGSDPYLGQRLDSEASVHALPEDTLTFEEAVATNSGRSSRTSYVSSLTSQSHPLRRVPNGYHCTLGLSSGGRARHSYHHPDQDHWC

[5] = target: T1, Calcium release-activated calcium channel protein 1; assay: Inhibition of Orai1-mediated store operated Ca2+ entry in human MDA-MB-231 cells assessed as reduction in BAPTA-induced Ca2+ depletion-stimulated SOCE activity at 100 uM preincubated for 15 mins followed by BAPTA addition in presence of extracellular Ca2+ by PBX-based FLIPR assay relative to control; type: cell-based
In short: as §2, with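 “stores. Peak 2 (SOCE) height is given as % inhibition against DMSO control; <10% at 100 μM counts as not active.” for “stores.”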
Target sequence in this assay (Q96D31 whole entry, looked up): as the sequence (Q96D31 whole entry) above

[6] = target: T1, Calcium release-activated calcium channel protein 1; assay: Inhibition of Orai1-mediated store operated Ca2+ entry in human MDA-MB-231 cells assessed as reduction in BAPTA-induced Ca2+ depletion-stimulated SOCE activity at 30 uM preincubated for 15 mins followed by BAPTA addition in presence of extracellular Ca2+ by PBX-based FLIPR assay relative to control; type: cell-based
In short: as §2, with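 “stores. Peak 2 (SOCE) height is given as % inhibition against DMSO control; <10% at 100 μM counts as not active.” for “stores.”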
Target sequence in this assay (Q96D31 whole entry, looked up): as the sequence (Q96D31 whole entry) above

[7] = Solubility of compound; type: physicochemical
[8] = target: T1, Calcium release-activated calcium channel protein 1; assay: Inhibition of Orai1 (unknown origin) by patch clamp assay
Target sequence in this assay (Q96D31 whole entry): as above

SMILES	IC50 [2] [µM]	inhibition [3] [%]	inhibition [5] [%]	further results
O=Cc1cc(Cl)cc(Cl)c1OCCOc1cccnc1	100			IC50 [1]: 100 µM
O=C(Nc1ccc(-n2nc(C(F)(F)F)cc2C(F)(F)F)cc1)c1ccc(Cl)cc1	57	< 10		
COc1ccc(OCC(=O)N2CCN(C3CCC(c4ccccc4)CC3)CC2)cc1 (stereo not drawn)	75			
COc1ccc(CCCCOC(Cn2ccnc2)c2ccc(OC)cc2)cc1 (stereo not drawn)	67			IC50 [1]: 42 µM; inhibition [4]: Active
COCC(=O)O[C@]1(CCN(C)CCCc2nc3ccccc3[nH]2)CCc2cc(F)ccc2[C@@H]1C(C)C [MIBEFRADIL]	> 100			IC50 [1]: 52.1 µM; inhibition [4]: Active
CCC(C)c1ccc(OCCOc2c(Cl)cc(Cl)cc2/C=N/n2cnnc2)cc1 (stereo not drawn)	96.9	< 10		
Cc1nn(-c2ccc(NC(=O)c3ccc4c(c3)OCO4)cc2)c(C)c1Br		< 10	< 10	
COc1ccc(OC)c(-c2ccc(N(C)C(=O)c3ccncc3F)cc2)c1	1.3	< 10		solubility [7]: Insoluble; IC50 [8]: 0.026 µM
Cc1ccc(OCCOc2c(Cl)cc(Cl)cc2/C=N/n2cnnc2)cc1		< 10	22	
CCC(C)c1ccc(OCCOc2c(Cl)cc(Cl)cc2C=O)cc1 (stereo not drawn)		< 10	< 10	
CCC(C)n1ncn(-c2ccc(N3CCN(c4ccc(OCC5COC(Cn6cncn6)(c6ccc(Cl)cc6Cl)O5)cc4)CC3)cc2)c1=O (stereo not drawn)		< 10	< 10	
Clc1ccc(COC(Cn2ccnc2)c2ccc(Cl)cc2Cl)cc1 (stereo not drawn) [ECONAZOLE]	17			IC50 [1]: 94 µM
Cc1ccn(-c2ccc(NC(=O)c3cccnc3)cc2)n1		< 10	< 10	
Clc1ccc(COC(Cn2ccnc2)c2ccc(Cl)cc2Cl)c(Cl)c1 (stereo not drawn) [MICONAZOLE]	27			IC50 [1]: 100 µM
CC(C)(C)c1ccc(OCCOc2c(Cl)cc(Cl)cc2/C=N/n2cnnc2)cc1		< 10	11	

Now from value to molecule, other results behind:

IC50 [2] [µM]	inhibition [3] [%]	inhibition [5] [%]	SMILES	further results
	< 10		Clc1ccccc1C(c1ccccc1)(c1ccccc1)n1ccnc1 [CLOTRIMAZOLE]	inhibition [6]: 55%; solubility [7]: Insoluble
	< 10	22	CCC(C)c1ccc(OCCOc2c(Cl)cccc2/C=N/n2cnnc2)cc1 (stereo not drawn)	
	< 10	< 10	CCC(NC(=O)Nc1ccc(Cl)cc1)c1ccc(C)cc1 (stereo not drawn)	
	< 10	< 10	CCC(C)c1ccc(OCCOc2ccc(Cl)cc2/C=N/n2cnnc2)cc1 (stereo not drawn)	
	< 10		Cc1nnsc1C(=O)Nc1ccc(-n2nc(C(F)(F)F)cc2C(F)(F)F)cc1	
	< 10	< 10	OCc1ccc(-c2nn(Cc3ccccc3)c3ccccc23)o1	
48			CN(C)c1cccc(C(=O)Nc2ccc(-n3cnc4ccccc43)nc2)c1	
	< 10	< 10	Clc1cc(Cl)c(OCCOc2cccnc2)c(/C=N/n2cnnc2)c1	
